Converted amounts (≈) assume the structure as drawn. Where two headings read alike, the source gives them in different places.
What was measured:
[1] = system: hepatic microsomes from PB-, DEX- or VEH-treated rats (P450 enzymes); format: in vitro ADME, rat; conditions: for Metabolite identified by GC/MS (major/minor): large scale experiment; for Metabolite formation, Percent of ΣOH-PCB: 37°C; for Percent of PCB 136 metabolized to the metabolite: microsomes from PB-, DEX- or VEH-treated rats; for Percent of PCB 136 metabolized to the metabolite / Percent of PCB 136 converted to the metabolite: 50 μM PCB 136; for Formation of metabolite relative to microsomes from VEH-treated rats: 2 min incubation
[2] = system: Ryanodine receptors (RyRs); conditions: cited from earlier work
[3] = system: hepatic microsomes from PB-, DEX- or VEH-treated rats (P450 enzymes); experiment: Enantioselective gas chromatography; format: in vitro ADME, rat; conditions: for Enantiomeric fraction (EF), range over time course: 50 μM PCB 136
rat recombinant P450 2B1 = conditions: cited from earlier work
P450 3A = experiment: BQ activity of hepatic microsomes from inducer-treated rats; format: biochemical, rat; conditions: intraperitoneal inducer treatment of male Sprague-Dawley rats, relative to VEH
P450 2B enzymes = experiment: BROD activity of hepatic microsomes from inducer-treated rats; format: biochemical, rat; conditions: intraperitoneal inducer treatment of male Sprague-Dawley rats, relative to VEH
[4] = Aqueous solubility of PCB 136 in incubation buffer by light scattering; format: physicochemical; conditions: phosphate buffer (incubation buffer), pH 7.4
Outline: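 Test compound dissolved in DMSO was added to 0.1 M phosphate buffer containing 3 mM MgCl2. Light scattering was read at 37 °C in a Peltier-controlled luminescence spectrophotometer, with excitation and emission both at 400 nm and 5 nm slits. Integration time was 5 s, with 5 min pre-recording followed by 5 min recording.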

[5] = microsomes from PB-treated rats
[6] = microsomes from DEX-treated rats, 5 μM PCB 136, 5 min
[7] = microsomes from PB-treated rats, 5 μM PCB 136, 5 min
[8] = microsomes from VEH-treated rats, 5 μM PCB 136, 5 min
[9] = all incubations with 5 μM PCB 136
[10] = all three microsomal preparations
[11] = microsomes from PB-treated rats, 50 μM PCB 136, 5 min
[12] = microsomes from DEX-treated rats

Oc1c(O)c(Cl)c(-c2c(Cl)ccc(Cl)c2Cl)c(Cl)c1Cl [4,5-diOH-PCB 136, 2,2',3,3',6,6'-hexachlorobiphenyl-4,5-diol]
Metabolite identified by GC/MS (major/minor) [1, 5]: minor metabolites | Metabolite formation, Percent of ΣOH-PCB [1, 6]: 3% | Percent of PCB 136 metabolized to the metabolite [1]: < 0.1% | Metabolite formation, Percent of ΣOH-PCB [1, 7]: 22% | Metabolite formation, Percent of ΣOH-PCB [1, 8]: 2% | Metabolite formation, Percent of ΣOH-PCB ([1]; microsomes from VEH-treated rats, 50 μM PCB 136, 5 min): 1%

Oc1cc(Cl)c(-c2c(Cl)ccc(Cl)c2Cl)c(Cl)c1Cl [4-OH-PCB 136, 2,2',3,3',6,6'-hexachlorobiphenyl-4-ol]
Concentration needed to double basal RyR activity (EC2x) [2]: 1.60 µM | Enantiomeric fraction (EF) ([3]; DEX-microsomes, 5 μM PCB 136, 30 min): 0.22 | Enantiomeric fraction (EF) ([3]; DEX-microsomes, 50 μM PCB 136, 1 min): 0.39 | Enantiomeric fraction (EF) ([3]; DEX-microsomes, 50 μM PCB 136, 10 min): 0.33 | Enantiomeric fraction (EF) ([3]; PB-microsomes, 50 μM PCB 136, 1 min): 0.43 | Enantiomeric fraction (EF), direction of enrichment [3, 9]: < 0.5 | Enantiomeric fraction (EF), direction of enrichment [3, 10]: < 0.5 | Metabolite identified by GC/MS (major/minor) [1, 5]: minor metabolites | Metabolite formation, Percent of ΣOH-PCB [1, 6]: 3% | Metabolite formation, Percent of ΣOH-PCB ([1]; microsomes from DEX-treated rats, 50 μM PCB 136, 5 min): 2% | Percent of PCB 136 metabolized to the metabolite [1]: 0.1% | Metabolite formation, Percent of ΣOH-PCB [1, 11]: 1% | Metabolite formation, Percent of ΣOH-PCB [1, 8]: 15% | Formation of metabolite by rat recombinant P450 2B1 (rat recombinant P450 2B1): no detectable quantities

Oc1cc(Cl)c(Cl)c(-c2c(Cl)ccc(Cl)c2Cl)c1Cl [5-OH-PCB 136, 2,2',3,3',6,6'-hexachlorobiphenyl-5-ol]
Enantiomeric fraction (EF), range over time course ([3]; PB-microsomes): 0.70-0.72 | Enantiomeric fraction (EF), range over time course ([3]; VEH-microsomes): 0.62-0.75 | Enantiomeric fraction (EF) ([3]; VEH-microsomes, 50 μM PCB 136, 1 min): 0.62 | Enantiomeric fraction (EF), direction of enrichment [3, 9]: > 0.5 | Enantiomeric fraction (EF), direction of enrichment [3, 10]: > 0.5 | Metabolite identified by GC/MS (major/minor) [1, 5]: major metabolite | Metabolite formation, Percent of ΣOH-PCB [1, 6]: 94% | Percent of PCB 136 converted to the metabolite [1, 12]: ~2% | Formation of metabolite relative to microsomes from VEH-treated rats [1, 12]: 8 times | Metabolite formation, Percent of ΣOH-PCB [1, 7]: 78% | Percent of PCB 136 converted to the metabolite [1, 5]: approximately 22% | Metabolite formation, Percent of ΣOH-PCB [1, 11]: 99% | Formation of metabolite relative to microsomes from VEH-treated rats [1, 5]: 84 times | Metabolite formation, Percent of ΣOH-PCB [1, 8]: 83% | Percent of PCB 136 converted to the metabolite ([1]; microsomes from VEH-treated rats): ~0.4%

Clc1ccc(Cl)c(-c2c(Cl)ccc(Cl)c2Cl)c1Cl [(-)-PCB 136]
Activity towards RyRs ([2]; enantiospecific): displays activity

C[C@@H]1C[C@H]2[C@@H]3CCC4=CC(=O)C=C[C@]4(C)[C@@]3(F)[C@@H](O)C[C@]2(C)[C@@]1(O)C(=O)CO [DEX, dexamethasone]
Increase in BQ activity in hepatic microsomes of treated rats (P450 3A): 84 fold | Increase in BROD activity in hepatic microsomes of treated rats (P450 2B enzymes): 7 fold

CCC1(c2ccccc2)C(=O)NC(=O)NC1=O [PB, phenobarbital]
Increase in BROD activity in hepatic microsomes of treated rats (P450 2B enzymes): 94 fold

Clc1ccc(Cl)c(-c2c(Cl)ccc(Cl)c2Cl)c1Cl [PCB 136, 2,2',3,3',6,6'-hexachlorobiphenyl]
Enantiomeric fraction (EF) ([3]; PB-microsomes, 5 μM PCB 136, 5 min incubation): 0.35 | Enantiomeric fraction (EF) ([3]; VEH-microsomes, 5 μM PCB 136, 5 min incubation): 0.49 | solubility [4]: ~0.25 µM (≈ 0.0902 µg/mL)

Source: publication PMC3243785 (Chemical research in toxicology, 2011)
